B1: GFP aptamer (parent)
chain: GCUUCUGGACUGCGAUGGGAGCACGAAACGUCGUGGCGCAAUUGGGUGGGGAAAGUCCUUAAAAGAGGGCCACCACAGAAGC

Variants of: B1
Experiment: HiTS-RAP
Settings: with EGFP
Method in brief: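 Aptamer DNA templates carrying a T7 promoter and ter site were sequenced on an Illumina GAIIx flowcell, then transcribed in situ by T7 RNA polymerase and halted by GST-Tus (30 minutes, 37°C). Clusters were imaged after 30-minute room-temperature equilibration with EGFP-mOrange at 0.04 nM to 625 nM in fivefold steps. Intensities were decay-corrected, normalised to sequencing intensity and averaged per sequence. Kd came from weighted Hill fits per lane, geometrically averaged over three lanes, with non-rising sequences set to 125 nM.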

Row | Variant | Kd [nM]
1 | G18U | ≥ 125
2 | G18A | ≥ 125
3 | G18C | ≥ 125
4 | C10U C13U | 15.1
5 | C32U A79G | 5.26
6 | C24U G33A | 5.72
7 | A15G A27G | 5.3
8 | A9U | 6.86
9 | A9G | 14.8
10 | A9C | 8
11 | C13U C70U | 2.02
12 | C10U A77G | 36
13 | G25A C74U | 4.63
14 | G14A A28G | 4.8
15 | A28G G46A | 14.2
16 | A23G U31C | 3.06
17 | G30A C73U | 0.856
18 | A26G A27G | 2.12
19 | A23C | 13.2
20 | A23G | 5.87
21 | A23U | 11.2
22 | A26G A41G | 2.97
23 | G25C | 7
24 | G25U | 3.87

Row | Variant | Kd [nM]
25 | G25A | 5
26 | U34C C58U | 68.2
27 | A27G G33A | 5.11
28 | U31G | 3.99
29 | U31C | 4.31
30 | U31A | 4.16
31 | C29U C74U | 1.86
32 | A20G A27G | 4.69
33 | U31C G44A | 1.82
34 | G33A A79G | 11.9
35 | C10U C37U | 14.3
36 | A15G A28G | 3.9
37 | C10U A23G | 5.08
38 | A27G G30A | 2.45
39 | U11C U31C | 14.2
40 | A20G A23G | 1.51
41 | C13U U43C | 8.72
42 | A20G G33A | 49
43 | U31C A40G | 4.07
44 | C13U C58U | 0.942
45 | C32U C74U | 11.9
46 | G35C | ≥ 125
47 | G35A | ≥ 125
48 | G35U | ≥ 125

Row | Variant | Kd [nM]
49 | A27G C74U | 3.31
50 | C10U C29U | 3.83
51 | A20G A41G | 19.6
52 | C29U | 4.49
53 | C29G | 4.09
54 | C29A | 3.32
55 | A26G | 4.22
56 | A26C | 4.53
57 | A26U | 4.33
58 | C37U A77G | 2.53
59 | U16C U59C | 7.5
60 | C22U C58U | 12.7
61 | G25A U31C | 3.75
62 | C32A | 3.24
63 | C32G | 4.95
64 | C32U | 4.26
65 | U11C A77G | 9.02
66 | A20G U60A | 7.33
67 | A27G G68A | 17.3
68 | U31C C58U | 1.14
69 | G12A | 22.4
70 | G12C | 30.6
71 | G12U | 18.9
72 | C10U A20G | 3.79

Row | Variant | Kd [nM]
73 | A27G A77G | 4.47
74 | U16A | 5.38
75 | U16C | 6.81
76 | U16G | 2.69
77 | A27G | 4.28
78 | A27C | 4.47
79 | A27U | 3.98
80 | C37U U43C | 12.8
81 | A20G A62G | 13.1
82 | A27G C32U | 3.03
83 | C13U U34C | 36.2
84 | A27G A75G | 5.08
85 | C10U A28G | 4.55
86 | C24U C58U | 2.39
87 | C32U G68A | 60.2
88 | G25A A77G | 3.54
89 | A27G A40G | 2.81
90 | G25A A28G | 5.89
91 | A27G A28G | 4.44
92 | U31C G68A | 28.1
93 | U11C A27G | 3.8
94 | C24U A41G | 11.7
95 | C10U | 4.3
96 | C10G | 4.07

Row | Variant | Kd [nM]
97 | C10A | 3.61
98 | A27G C37U | 3.28
99 | G30A A75G | 41.1
100 | C22U G68A | 18
101 | G8A | 26.7
102 | G8U | 5.56
103 | G8C | 61.5
104 | C13U A28G | 3.77
105 | C10U G33A | 29.6
106 | G36C | ≥ 125
107 | G36U | ≥ 125
108 | G36A | 63.3
109 | A20G A79G | 37.9
110 | C10U U47C | 1.58
111 | A28G C58U | 1.28
112 | G33A C73U | 8.48
113 | G25A A27G | 5.68
114 | A28G | 4.55
115 | A28U | 4.46
116 | A28C | 6.92
117 | A9G A27G | 21
118 | C24U A28G | 2.43
119 | C24U A27G | 7.09
120 | A20G A28G | 15.5

Row | Variant | Kd [nM]
121 | C13U U42C | 3.54
122 | A27G C73U | 10.5
123 | A23G A26G | 35.8
124 | A28G U47C | 1.08
125 | A28G U47A | 3.89
126 | C22U | 9.58
127 | C22A | 13.8
128 | C22G | 29.1
129 | C10U U34C | 4.37
130 | G30A G68A | 31.8
131 | A28G C37U | 7.93
132 | A15G G25A | 2.42
133 | U11C A28G | 15.9
134 | G25A U43C | 2.24
135 | G21U | 6
136 | G21A | ≥ 125
137 | G21C | 5.13
138 | C24G | 13.2
139 | C24A | 10.6
140 | C24U | 4.82
141 | C39G | 9.2
142 | C39U | 10.3
143 | G25A C58U | 2.17
144 | C22U A41G | 21.2

Row | Variant | Kd [nM]
145 | U11C C73U | 44.7
146 | C10U C73U | 5.31
147 | C37U | 19.1
148 | C37G | 15.5
149 | C37A | 5.05
150 | C5G | 5.26
151 | C5U | 4.3
152 | C5A | 8.09
153 | C22U U43C | 2.31
154 | C22U A28G | 10.1
155 | A26G C73U | 5.43
156 | U31C A41G | 3.04
157 | U3A | 3.51
158 | U3C | 4.42
159 | U3G | 5.4
160 | U11A | 4.13
161 | U11C | 24.2
162 | U11G | 3.81
163 | C13U A41G | 10
164 | A40C | ≥ 125
165 | A40G | 4.95
166 | A27G A79G | 2.94
167 | C13U | 4.53

— the RNAGym collection of RNA variant scans (doi:10.1038/nmeth.2970)
